Where a SMILES comes first, the peptide text is derived from it. The star is where a group is joined. Succinyl(O17-estradiol) = C[C@]12CC[C@@H]3c4ccc(O)cc4CC[C@H]3[C@@H]1CC[C@@H]2OC(=O)CCC(=O)*; X2 = C[C@]12CC[C@@H]3c4ccc(OCC(=O)*)cc4CC[C@H]3[C@@H]1CCC2=O
Experiments:
Mus musculus [1] = assay: Effect on dry weight of femurs in mouse at 0.1103 mmol/kg, po; assay type: functional, Femur
Summary of the method: (§1)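 Female Kuiming mice (7 weeks old, 30.7 ± 3.1 g) under abdominal OVX, sham group abdominorotomy only. From day 5 after surgery, dosed orally once daily for 4 weeks at 110.3 × 10-3 mmol/kg in 0.5% CMC (0.2 mL), vehicle group CMC alone. Blood drawn retro-orbitally, then left femur and organs removed under pentobarbital (40.0 mg/kg, i.p.).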

Mus musculus [2] = assay: Effect on femur ash weight in mouse at 0.1103 mmol/kg, po; assay type: functional; summary of the method: as §1
Mus musculus [3] = assay: Effect on lenght of femur in mouse at 0.110 mmol/kg, po; assay type: functional; summary of the method: as §1
Mus musculus [4] = assay: Effect on calcium level in mouse at 0.1103 mmol/kg, po; assay type: functional; summary of the method: as §1
Mus musculus [5] = assay: Effect on phosphorus level in mouse at 0.110 mmol/kg, po; assay type: functional; summary of the method: as §1
Mus musculus [6] = assay: Effect on serum calcium level in mouse at 0.1103 mmol/kg, po; assay type: functional
Summary of the method: (§2)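 Oral OVX Kuiming mouse model, dosed daily for 4 weeks at 110.3 × 10-3 mmol/kg in 0.5% CMC. Retro-orbital blood stood 30 min at room temperature and was spun at 3000 g for 20 min. Serum kept at -20 °C. Calcium read by o-methylphenolphthalein complexone, phosphorus by molybdenum blue, ALP by activity on disodium phenylphosphate substrate.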

Mus musculus [7] = assay: Effect on serum phosphorous Concentration in mouse at 0.110 mmol/kg, po; assay type: functional; summary of the method: as §2
Mus musculus [8] = assay: Effect on serum ALP level in mouse at 0.1103 mmol/kg, po; assay type: functional; summary of the method: as §2
Mus musculus [9] = assay: Effect on lung weight in mouse at 0.1103 mmol/kg, po; assay type: functional; summary of the method: as §1
Mus musculus [10] = assay: Effect on liver weight in mouse at 0.1103 mmol/kg, po; assay type: functional; summary of the method: as §1
Mus musculus [11] = assay: Effect on spleen weight in mouse at 0.1103 mmol/kg, po; assay type: functional; summary of the method: as §1
Mus musculus [12] = assay: Increase in body weight in ovariectomized mouse at 0.1103 mmol/kg, ip once daily for 4 weeks; assay type: functional
Summary of the method: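 Female Kuiming mice (30.7 ± 3.1 g) underwent abdominal OVX; the sham group had abdominorotomy only. From day 5 after surgery, i.p. dosing once daily for 4 weeks at 110.3 × 10-3 mmol/kg in aqueous 0.5% CMC. Body weight was recorded on the day of the last administration.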

Mus musculus [13] = assay: Effect on serum ALP lavel in ovariectomized mouse at 0.1103 mmol/kg, ip once daily for 4 weeks; assay type: functional
Summary of the method: (§3)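 OVX Kuiming mice dosed i.p. daily for 4 weeks in 0.5% CMC. Blood taken retro-orbitally on the day after the last dose, stood 30 min, spun at 3000 g for 20 min, serum stored at -20 °C. Calcium by o-methylphenolphthalein complexone, phosphorus by molybdenum blue, ALP by activity with disodium phenylphosphate substrate.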

Mus musculus [14] = assay: Effect on serum calcium level in ovariectomized mouse at 0.1103 mmol/kg, ip once daily for 4 weeks; assay type: functional; summary of the method: as §3
Mus musculus [15] = assay: Effect on serum phosphorus level in ovariectomized mouse at 0.1103 mmol/kg, ip once daily for 4 weeks; assay type: functional; summary of the method: as §3
Mus musculus [16] = assay: Effect on dry weight of femurs in ovariectomized mouse at 0.1103 mmol/kg, ip once daily for 4 weeks; assay type: functional, Femur
Summary of the method: (§4)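 Female Kuiming mice (7 weeks, 30.7 ± 3.1 g) ovariectomized, sham group abdominorotomy. From day 5, i.p. once daily for 4 weeks at 110.3 × 10-3 mmol/kg in 0.5% CMC. Left femur cleaned, length measured, defatted in chloroform-methanol (2:1, 2 × 3 h), dried 120 °C 6 h for dry weight, ashed 800 °C 8 h. Mineral content = ash/dry weight. Ash dissolved in 6 N HCl and diluted. Ca by o-methylphenolphthalein complexone, P by molybdenum blue. Lungs and livers weighed directly.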

Mus musculus [17] = assay: Effect on femur ash weight in ovariectomized mouse at 0.1103 mmol/kg, ip once daily for 4 weeks; assay type: functional; summary of the method: as §4
Mus musculus [18] = assay: Effect on femur length in ovariectomized mouse at 0.1103 mmol/kg, ip once daily for 4 weeks; assay type: functional; summary of the method: as §4
Mus musculus [19] = assay: Effect on calcium level in ovariectomized mouse at 0.1103 mmol/kg, ip once daily for 4 weeks; assay type: functional; summary of the method: as §4
Mus musculus [20] = assay: Effect on phosphorus level in ovariectomized mouse at 0.1103 mmol/kg, ip once daily for 4 weeks; assay type: functional; summary of the method: as §4
Mus musculus [21] = assay: Effect on spleen weight in ovariectomized mouse at 0.1103 mmol/kg, ip once daily for 4 weeks; assay type: functional
Summary of the method: (§5)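 Female Kuiming mice (7 weeks old, 30.7 ± 3.1 g), abdominal OVX under pentobarbital (40.0 mg/kg i.p.). From day 5 after surgery, i.p. injection once daily for 4 weeks, compound in aqueous 0.5% CMC prepared just before use. The day after the last dose, mice were anesthetized and killed, and lungs, livers, spleens and uteri were removed and weighed directly. n = 12, ANOVA, p < 0.05.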

Mus musculus [22] = assay: Effect on mineral content in ovariectomized mouse at 0.1103 mmol/kg, ip once daily for 4 weeks; assay type: functional; summary of the method: as §4
Mus musculus [23] = assay: Effect on lung weight in ovariectomized mouse at 0.1103 mmol/kg, ip once daily for 4 weeks; assay type: functional; summary of the method: as §4
Mus musculus [24] = assay: Effect on liver weight in ovariectomized mouse at 0.110 mmol/kg, ip once daily for 4 weeks; assay type: functional; summary of the method: as §4
Mus musculus [25] = assay: Effect on uterus weight in ovariectomized mouse at 0.1103 mmol/kg, ip once daily for 4 weeks; assay type: functional; summary of the method: as §5
Mus musculus [26] = assay: Effect on uterus weight in mouse at 0.1103 mmol/kg, po; assay type: functional
Mus musculus [27] = assay: Effect on mineral content in mouse at 0.1103 mmol/kg, po; assay type: functional; summary of the method: as §1

Compound | Activity (Mus musculus [1]) | Activity (Mus musculus [2]) | Activity (Mus musculus [3]) | Activity (Mus musculus [4]) | Activity (Mus musculus [5]) | Activity (Mus musculus [6]) | Activity (Mus musculus [12]) | Activity (Mus musculus [13]) | Activity (Mus musculus [14]) | Activity (Mus musculus [15]) | Activity (Mus musculus [16]) | Activity (Mus musculus [17]) | Activity (Mus musculus [18]) | Activity (Mus musculus [19]) | Activity (Mus musculus [20]) | Activity (Mus musculus [21]) | Ratio (Mus musculus [22]) | Activity (Mus musculus [23]) | Activity (Mus musculus [24]) | Activity (Mus musculus [25]) | further results
C[C@]12CC[C@@H]3c4ccc(O)cc4CC[C@H]3[C@@H]1CC[C@@H]2OC(=O)CCC(=O)N[C@@H](CCCNC(=N)N)C(=O)NCC(=O)N[C@@H](CC(=O)O)C(=O)N[C@@H](Cc1ccccc1)C(=O)O ({Succinyl(O17-estradiol)}-RGDF-OH) | 62.7 mg | 30 mg | 1.638 cm | 51.903% | 24.9% | 2.04 mmol/L | 34.8 g | 31.486 U/L | 2.005 mmol/L | 1.605 mmol/L | 66 mg | 34.8 mg | 1.635 cm | 52.798% | 24.665% | 142 mg | 0.533 | 164 mg | 1.391 g | 71.2 mg | Activity (Mus musculus [7]): 1.6 mmol/L; Activity (Mus musculus [8]): 35.511 U/L; Activity (Mus musculus [9]): 167 mg; Activity (Mus musculus [10]): 1.338 g; Activity (Mus musculus [11]): 142 mg; Activity (Mus musculus [26]): 38.2 mg
C[C@]12CC[C@@H]3c4ccc(O)cc4CC[C@H]3[C@@H]1CC[C@@H]2OC(=O)CCC(=O)N[C@@H](CCCNC(=N)N)C(=O)NCC(=O)N[C@@H](CC(=O)O)C(=O)N[C@@H](CO)C(=O)O ({Succinyl(O17-estradiol)}-RGDS-OH) | 68.8 mg | 29.3 mg | 1.654 cm | 51.201% | 24.885% | 2.04 mmol/L | 35.4 g | 32.771 U/L | 2.002 mmol/L | 1.602 mmol/L | 66.4 mg | 34.4 mg | 1.634 cm | 51.312% | 24.92% | 130 mg | 0.52 | 151 mg | 1.371 g | 55.5 mg | Ratio (Mus musculus [27]): 51.5%; Activity (Mus musculus [7]): 1.6 mmol/L; Activity (Mus musculus [8]): 35.4 U/L; Activity (Mus musculus [9]): 161 mg; Activity (Mus musculus [10]): 1.331 g; Activity (Mus musculus [11]): 135 mg; Activity (Mus musculus [26]): 36.7 mg
CC(C)[C@H](NC(=O)[C@H](CC(=O)O)NC(=O)CNC(=O)[C@H](CCCNC(=N)N)NC(=O)COc1ccc2c(c1)CC[C@@H]1[C@@H]2CC[C@]2(C)C(=O)CC[C@@H]12)C(=O)O (X2-RGDV-OH) |  |  |  |  |  |  | 34.1 g | 32.229 U/L | 2.008 mmol/L | 1.602 mmol/L | 63.9 mg | 21.9 mg | 1.628 cm | 47.173% | 24.75% | 131 mg | 0.429 | 168 mg | 1.389 g | 51.9 mg | 
CC(C)[C@H](NC(=O)[C@H](CC(=O)O)NC(=O)CNC(=O)[C@H](CCCNC(=N)N)NC(=O)CCC(=O)O[C@H]1CC[C@H]2[C@@H]3CCc4cc(O)ccc4[C@H]3CC[C@]12C)C(=O)O ({Succinyl(O17-estradiol)}-RGDV-OH) | 68.2 mg | 33 mg | 1.645 cm | 52.003% | 24.879% | 2.03 mmol/L | 34.5 g | 31.057 U/L | 2.005 mmol/L | 1.605 mmol/L | 62.6 mg | 35.8 mg | 1.655 cm | 53.078% | 24.867% | 143 mg | 0.625 | 167 mg | 1.353 g | 69.4 mg | Ratio (Mus musculus [27]): 52.5%; Activity (Mus musculus [7]): 1.61 mmol/L; Activity (Mus musculus [8]): 33.411 U/L; Activity (Mus musculus [9]): 167 mg; Activity (Mus musculus [10]): 1.34 g; Activity (Mus musculus [11]): 133 mg; Activity (Mus musculus [26]): 50.7 mg
C[C@]12CC[C@@H]3c4ccc(O)cc4CC[C@H]3[C@@H]1CC[C@@H]2O [ESTRADIOL] | 63.1 mg | 22.2 mg | 1.62 cm | 41.729% | 24.53% | 2.02 mmol/L | 34.1 g | 35.286 U/L | 2.013 mmol/L | 1.601 mmol/L | 57.7 mg | 28.5 mg | 1.63 cm | 44.466% | 24.995% | 151 mg |  | 168 mg | 1.565 g | 177.1 mg | Activity (Mus musculus [7]): 1.6 mmol/L; Activity (Mus musculus [8]): 37.705 U/L; Activity (Mus musculus [9]): 168 mg; Activity (Mus musculus [10]): 1.335 g; Activity (Mus musculus [11]): 141 mg
N=C(N)NCCC[C@H](N)C(=O)NCC(=O)N[C@@H](CC(=O)O)C(=O)N[C@@H](Cc1ccccc1)C(=O)O (H-RGDF-OH) |  |  |  |  |  |  | 33.3 g | 35.643 U/L | 2.012 mmol/L | 1.599 mmol/L | 60 mg | 22.5 mg | 1.62 cm | 43.815% | 24.585% | 134 mg | 0.423 | 163 mg | 1.413 g | 69.8 mg | 
